Assay results as given in ChEMBL document CHEMBL5625229 (Eur J Med Chem, 2023).

How the values were obtained:
[1] = target: ATP-dependent translocase ABCB1 (Homo sapiens, UniProt P08183); test: Inhibition of MDR1 (unknown origin) overexpressed in MDCK cells using Calcein-AM as substrate preincubated for 30 mins followed by substrate addition measured after 30 mins by fluorescence based assay; assay type: cell-based
[2] = target: Multidrug resistance-associated protein 1 (Homo sapiens, UniProt P33527); test: Inhibition of MRP1 (unknown origin) overexpressed in MDCK cells using Calcein-AM as substrate preincubated for 30 mins followed by substrate addition measured after 30 mins by fluorescence based assay; assay type: cell-based
Multidrug resistance-associated protein 1, sequence (P33527 whole entry): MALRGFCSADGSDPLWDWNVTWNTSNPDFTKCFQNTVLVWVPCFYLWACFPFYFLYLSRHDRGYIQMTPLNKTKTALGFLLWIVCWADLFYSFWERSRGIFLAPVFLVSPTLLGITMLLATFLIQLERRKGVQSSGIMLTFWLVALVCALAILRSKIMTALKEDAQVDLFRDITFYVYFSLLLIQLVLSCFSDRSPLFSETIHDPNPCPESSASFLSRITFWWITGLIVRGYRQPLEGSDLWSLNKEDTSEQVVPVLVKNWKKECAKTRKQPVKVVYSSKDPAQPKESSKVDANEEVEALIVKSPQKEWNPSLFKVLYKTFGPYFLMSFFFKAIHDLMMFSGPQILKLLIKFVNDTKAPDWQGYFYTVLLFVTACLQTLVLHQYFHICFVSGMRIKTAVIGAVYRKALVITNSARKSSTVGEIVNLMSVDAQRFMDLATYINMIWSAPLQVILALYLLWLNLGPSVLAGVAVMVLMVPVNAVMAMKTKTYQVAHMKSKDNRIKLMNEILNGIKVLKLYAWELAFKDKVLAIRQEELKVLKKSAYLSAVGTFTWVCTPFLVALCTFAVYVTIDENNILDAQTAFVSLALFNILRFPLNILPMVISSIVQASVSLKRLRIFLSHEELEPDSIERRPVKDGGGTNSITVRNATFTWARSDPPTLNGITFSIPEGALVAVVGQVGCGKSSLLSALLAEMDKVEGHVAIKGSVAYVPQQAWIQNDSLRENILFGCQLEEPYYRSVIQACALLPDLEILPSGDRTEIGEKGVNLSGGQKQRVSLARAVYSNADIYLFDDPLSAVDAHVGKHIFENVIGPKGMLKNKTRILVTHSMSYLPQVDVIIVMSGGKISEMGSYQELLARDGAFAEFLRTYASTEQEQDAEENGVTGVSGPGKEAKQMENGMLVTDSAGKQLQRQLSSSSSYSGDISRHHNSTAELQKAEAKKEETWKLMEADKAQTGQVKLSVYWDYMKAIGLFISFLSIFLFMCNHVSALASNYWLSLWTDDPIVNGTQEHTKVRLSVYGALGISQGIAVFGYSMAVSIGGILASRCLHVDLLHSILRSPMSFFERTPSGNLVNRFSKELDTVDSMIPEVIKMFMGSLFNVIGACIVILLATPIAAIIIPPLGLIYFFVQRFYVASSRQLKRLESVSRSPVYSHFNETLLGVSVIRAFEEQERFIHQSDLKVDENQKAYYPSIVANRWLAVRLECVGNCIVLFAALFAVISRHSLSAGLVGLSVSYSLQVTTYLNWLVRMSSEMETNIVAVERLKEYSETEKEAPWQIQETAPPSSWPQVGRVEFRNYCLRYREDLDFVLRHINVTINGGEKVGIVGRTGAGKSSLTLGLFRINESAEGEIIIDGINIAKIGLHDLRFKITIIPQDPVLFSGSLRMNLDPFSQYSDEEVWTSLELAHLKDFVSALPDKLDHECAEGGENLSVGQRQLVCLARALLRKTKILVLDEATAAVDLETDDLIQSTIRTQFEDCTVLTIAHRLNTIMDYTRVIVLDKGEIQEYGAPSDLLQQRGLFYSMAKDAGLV
How it was run: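 MDCK-MRP1 cells, 30 000/well, grown overnight, then treated with compound (final 0.01 nM–100 µM, lower for very potent ones) in medium for 30 min at 37 °C. Calcein-AM added at 2.5 µM final for 30 min, then three ice-cold PBS washes. Fluorescence read at 485/535 nm against untreated cells. EC50 from fluorescence increase versus log dose, mean ± SEM of three experiments in duplicate.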

[3] = target: T1, Broad substrate specificity ATP-binding cassette transporter ABCG2 (Homo sapiens, UniProt Q9UNQ0); test: Inhibition of BCRP (unknown origin) overexpressed in MDCK cells using Hoechst 33342 as substrate preincubated for 30 mins followed by substrate addition measured after 30 mins by fluorescence based assay; assay type: cell-based
T1 sequence (Q9UNQ0 whole entry): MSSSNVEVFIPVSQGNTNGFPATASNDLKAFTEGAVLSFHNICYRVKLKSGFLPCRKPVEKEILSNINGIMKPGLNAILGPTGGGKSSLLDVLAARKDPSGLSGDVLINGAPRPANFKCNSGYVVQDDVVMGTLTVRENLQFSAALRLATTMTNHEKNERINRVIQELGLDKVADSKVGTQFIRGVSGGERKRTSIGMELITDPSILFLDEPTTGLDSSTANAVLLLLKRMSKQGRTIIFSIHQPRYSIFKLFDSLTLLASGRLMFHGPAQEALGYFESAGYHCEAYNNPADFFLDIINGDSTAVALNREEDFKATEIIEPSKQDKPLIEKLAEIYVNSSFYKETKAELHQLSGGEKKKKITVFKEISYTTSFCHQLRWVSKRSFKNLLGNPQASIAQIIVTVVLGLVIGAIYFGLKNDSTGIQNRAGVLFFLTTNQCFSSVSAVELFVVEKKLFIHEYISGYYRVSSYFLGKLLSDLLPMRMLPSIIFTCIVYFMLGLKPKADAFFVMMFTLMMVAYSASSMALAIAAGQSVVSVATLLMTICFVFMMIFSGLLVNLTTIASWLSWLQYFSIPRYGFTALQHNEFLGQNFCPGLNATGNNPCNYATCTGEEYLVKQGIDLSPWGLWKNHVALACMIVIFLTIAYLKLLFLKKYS

[4] = Efflux ratio of apparent permeability across basal to apical membrane over apical to basal membrane in human Caco-2 cells at 100 uM incubated fro 120 mins by spectroscopy; assay type: ADME, cell-based
How it was run: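 Caco-2 grown 21 days on Transwell filters, with TEER checked daily (above 1000 Ω taken as optimal). Washed in HBSS and equilibrated 30 min at 37 °C, then compound at 100 µM added to the donor side (apical or basolateral), with fresh HBSS on the receiver side, for 120 min at 37 °C. Acceptor concentration by UV spectroscopy gives Papp (nm/s). Ratio = Papp BA/AB, three experiments in duplicate.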

HT-29 = test: Antiproliferative activity against human HT-29 cells at 1 to 10 uM incubated for 48 hrs relative to control; assay type: functional; conditions: dose 1-10 µM
How it was run: (§1)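 Compound alone (1 μM and 10 μM), 48 h, on HT29 or on HT29/DX (the latter kept in 100 nM doxorubicin to hold resistance). Cells seeded 10 000/well, compound added after 24 h. Viability by MTT (0.5 mg/mL, 3–4 h), formazan in DMSO/EtOH 1:1, absorbance 570/630 nm. Three independent experiments in duplicate.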

[5] = Antiproliferative activity against doxorubicin-resistant human HT-29 cells at 1 to 10 uM incubated for 48 hrs relative to control; assay type: functional, doxorubicin-resistant human HT-29 cell; conditions: dose 1-10 µM; how it was run: as §1
[6] = Potentiation of DOX-induced cytotoxicity against doxorubicin-resistant human HT-29 cells assessed as reduction in cell viability at 10 uM incubated for 48 hrs relative to control; assay type: functional, doxorubicin-resistant human HT-29 cell
How it was run: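 HT29/DX cells (10 000/well) were given compound at 1 or 10 µM together with 5 µM doxorubicin 24 h after seeding. After 48 h, viability by MTT (0.5 mg/mL, 3–4 h, 37 °C), read at 570/630 nm against untreated cells. Three independent experiments, technical duplicates; one-way ANOVA.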

ATP-dependent translocase ABCB1, sequence (P08183 whole entry): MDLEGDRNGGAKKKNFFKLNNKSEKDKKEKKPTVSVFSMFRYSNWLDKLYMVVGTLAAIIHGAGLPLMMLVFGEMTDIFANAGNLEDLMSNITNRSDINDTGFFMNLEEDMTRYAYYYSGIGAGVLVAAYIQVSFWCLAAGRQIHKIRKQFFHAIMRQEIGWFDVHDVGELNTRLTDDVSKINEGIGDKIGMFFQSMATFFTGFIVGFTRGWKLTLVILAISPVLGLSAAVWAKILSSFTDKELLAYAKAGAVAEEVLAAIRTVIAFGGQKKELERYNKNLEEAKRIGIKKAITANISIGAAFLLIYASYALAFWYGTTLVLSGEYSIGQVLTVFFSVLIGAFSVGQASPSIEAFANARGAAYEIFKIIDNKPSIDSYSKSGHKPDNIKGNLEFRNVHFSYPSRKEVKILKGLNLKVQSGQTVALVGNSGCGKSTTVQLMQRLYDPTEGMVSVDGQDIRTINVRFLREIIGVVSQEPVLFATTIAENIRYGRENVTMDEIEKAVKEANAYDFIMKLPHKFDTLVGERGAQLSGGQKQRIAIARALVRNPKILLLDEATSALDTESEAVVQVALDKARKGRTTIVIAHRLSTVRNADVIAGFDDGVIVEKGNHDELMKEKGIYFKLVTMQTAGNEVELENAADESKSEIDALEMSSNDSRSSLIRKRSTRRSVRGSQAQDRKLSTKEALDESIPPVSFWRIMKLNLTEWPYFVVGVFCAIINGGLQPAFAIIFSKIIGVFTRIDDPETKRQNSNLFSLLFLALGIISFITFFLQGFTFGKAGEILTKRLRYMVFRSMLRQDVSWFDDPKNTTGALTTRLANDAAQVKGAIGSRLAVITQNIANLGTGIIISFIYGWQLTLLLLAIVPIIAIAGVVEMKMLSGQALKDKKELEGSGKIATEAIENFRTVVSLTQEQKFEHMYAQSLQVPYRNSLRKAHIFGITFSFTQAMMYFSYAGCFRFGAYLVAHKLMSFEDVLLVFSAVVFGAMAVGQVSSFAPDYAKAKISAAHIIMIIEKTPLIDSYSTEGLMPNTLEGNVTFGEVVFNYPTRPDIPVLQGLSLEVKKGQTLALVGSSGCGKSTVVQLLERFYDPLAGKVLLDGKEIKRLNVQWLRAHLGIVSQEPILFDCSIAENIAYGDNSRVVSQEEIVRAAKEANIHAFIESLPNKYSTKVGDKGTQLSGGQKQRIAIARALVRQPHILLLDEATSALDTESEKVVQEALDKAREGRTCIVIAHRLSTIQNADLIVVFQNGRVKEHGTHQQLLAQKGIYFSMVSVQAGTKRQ

Compound	EC50 [1] [µM]	EC50 [2] [µM]	EC50 [3] [µM]	efflux ratio at 2 h, 100 µM [4]	Activity (HT-29) [%]	Activity [5] [%]	Activity [6] [%]
COc1cc2c(cc1OC)CN(CCc1ccc(-n3nnnc3/C=C/c3cc(OC)c(OC)c(OC)c3)cc1)CC2	5.27	> 100	–	–	–	–	–
COc1cc2c(cc1OC)CN(CCc1ccc(-n3nnc(-c4ccccc4OC)n3)cc1)CC2	0.082	> 100	–	–	–	–	–
COc1cc2c(cc1OC)CN(CCc1ccc(-n3nnnc3-c3c(OC)ccc4ccccc34)cc1)CC2	0.75	> 100	–	–	–	–	–
COc1cc2c(cc1OC)CN(CCc1ccc(-n3nnnc3-c3cc(OC)c(OC)c(OC)c3)cc1)CC2	0.63	4.33	–	–	–	–	–
COc1cc2c(cc1OC)CN(CCc1ccc(-n3nnnc3-c3ccccc3OC)cc1)CC2	0.95	> 100	–	–	–	–	–
COc1cc2c(cc1OC)CN(CCc1ccc(NC(=O)c3cc(OC)c(OC)cc3NC(=O)c3cnc4ccccc4c3)cc1)CC2	–	–	–	22	–	–	–
COc1cc2c(cc1OC)CN(CCc1ccc(NC(=O)c3cccc4c(=O)c5cccc(OC)c5[nH]c34)cc1)CC2	–	> 100	–	–	–	–	–
COc1cc2c(cc1OC)CN(CCc1ccc(-n3nnc(-c4cc(OC)c(OC)c(OC)c4)n3)cc1)CC2	0.26	> 100	–	–	–	–	–
COc1cc2c(cc1OC)CN(CCc1ccc(-n3nnnc3-c3c(OC)c(OC)cc4ccccc34)cc1)CC2	1.06	> 100	> 100	3.3	–	–	–
COc1cc2c(cc1OC)CN(CCc1ccc(-n3nnc(-c4cccc(OC)c4OC)n3)cc1)CC2	0.14	> 100	–	–	–	–	–
COc1cc2c(cc1OC)CN(CCc1ccc(-c3nnc(-c4c(OC)ccc5ccccc45)o3)cc1)CC2	–	> 100	> 100	–	–	–	–
COc1cc2c(cc1OC)CN(CCc1ccc(-n3nnc(/C=C/c4cc(OC)c(OC)c(OC)c4)n3)cc1)CC2	0.012	> 100	53.6	5.4	~10	~10	–
COc1cc2c(cc1OC)CN(CCc1ccc(-n3nnc(-c4c(OC)ccc5ccccc45)n3)cc1)CC2	0.09	> 100	> 100	4.5	~10	~10	–
COc1cc2c(cc1OC)CN(CCc1ccc(-n3nnc(-c4c(OC)c(OC)cc5ccccc45)n3)cc1)CC2	0.26	> 100	–	–	–	–	–
COc1cc2c(cc1OC)CN(CCc1ccc(-n3nnc(-c4c(OC)cccc4OC)n3)cc1)CC2	–	> 100	–	–	–	–	–

Continued, in another order:

EC50 [1] [µM]	EC50 [2] [µM]	EC50 [3] [µM]	efflux ratio at 2 h, 100 µM [4]	Compound	Activity (HT-29) [%]	Activity [5] [%]	Activity [6] [%]
0.4	> 100	> 100	6.8	COc1cc2c(cc1OC)CN(CCc1ccc(-c3nnc(-c4cccc(OC)c4OC)o3)cc1)CC2	~10	~10	–
0.046	> 100	> 100	9.7	COc1cc2c(cc1OC)CN(CCc1ccc(-c3nnc(-c4c(OC)c(OC)cc5ccccc45)o3)cc1)CC2	~10	~10	–
–	> 100	> 100	–	COc1cc2c(cc1OC)CN(CCc1ccc(-c3nnc(-c4c(OC)cccc4OC)o3)cc1)CC2	–	–	–
0.071	> 100	–	–	COc1cc2c(cc1OC)CN(CCc1ccc(-c3nnc(-c4cc(OC)c(OC)c(OC)c4)o3)cc1)CC2	–	–	–
0.44	> 100	> 100	6.5	COc1cc2c(cc1OC)CN(CCc1ccc(-c3nnc(-c4ccc(OC)c(OC)c4OC)o3)cc1)CC2	~10	~10	–
0.55	> 100	–	–	COc1cc2c(cc1OC)CN(CCc1ccc(-n3nnc(-c4ccc(OC)c(OC)c4OC)n3)cc1)CC2	–	–	–
–	> 100	–	–	COc1cc2c(cc1OC)CN(CCc1ccc(-c3nnc(/C=C/c4cc(OC)c(OC)c(OC)c4)o3)cc1)CC2	–	–	–
0.75	7.49	–	–	COc1cc2c(cc1OC)CN(CCc1ccc(-n3nnnc3-c3ccc(OC)c(OC)c3OC)cc1)CC2	–	–	–
0.019	> 100	> 100	6.3	COc1cc2c(cc1OC)CN(CCc1ccc(-c3nnc(-c4ccccc4OC)o3)cc1)CC2	~10	~10	64.3
